# An excerpt weighted towards active compounds, which were near 2.2% of everything screened.
# Hck Nef HTS: inhibitors of Nef-activated human Hck kinase, primary screen, biochemical, Z-Lyte FRET, 384-well, Hck-YEEI. Recombinant Hck-YEEI plus Nef, Z-Lyte FRET kinase assay. 0.68% of 220,000 active. Tyrosine-protein kinase HCK (Homo sapiens), P08631. AID 463187, 2010. inhibition, % at 20 µM;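 active = Hck-Nef kinase inhibition above about 50%, limit read from the data; inactive = inhibition below that limit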;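 also: 0% = DMSO with Hck plus Nef and 100% = Hck alone without Nef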
# Target sequence (P08631 whole entry, looked up): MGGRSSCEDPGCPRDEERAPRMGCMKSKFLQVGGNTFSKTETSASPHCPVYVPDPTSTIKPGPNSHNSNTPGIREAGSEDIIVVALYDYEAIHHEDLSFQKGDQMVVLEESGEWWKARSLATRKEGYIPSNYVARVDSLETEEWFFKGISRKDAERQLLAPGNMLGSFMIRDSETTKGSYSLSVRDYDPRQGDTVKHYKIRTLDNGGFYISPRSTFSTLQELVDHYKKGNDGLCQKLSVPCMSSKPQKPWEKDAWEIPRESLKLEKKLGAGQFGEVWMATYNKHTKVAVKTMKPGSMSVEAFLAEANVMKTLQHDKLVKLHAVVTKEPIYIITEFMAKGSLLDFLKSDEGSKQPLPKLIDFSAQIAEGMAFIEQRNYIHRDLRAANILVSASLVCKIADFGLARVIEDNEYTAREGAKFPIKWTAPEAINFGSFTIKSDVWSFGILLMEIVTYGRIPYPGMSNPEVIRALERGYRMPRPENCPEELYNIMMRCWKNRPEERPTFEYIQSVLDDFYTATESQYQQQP
# Runt-SMMHC FRET: inhibitors of RUNX1 Runt–CBFb-SMMHC binding, primary screen, biochemical, FRET, Cerulean-Runt, Venus-CBFb-SMMHC, uHTS. Runt-related transcription factor 1 (Homo sapiens) + Core-binding factor subunit beta …. Cerulean-Runt/Venus-CBFb-SMMHC FRET ratio 530/480, 1 h. inhibition, % at 20 µM. AID 1434, 2008. 0.74% of 220,000 active;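 active = mean inhibition across duplicate retests at 20 µM reaching about 50%, limit read from the data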;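 also: 0% = DMSO wells and 100% = wells with excess untagged CBFb-SMMHC; inhibitors lower the FRET ratio by blocking Runt binding to CBFb-SMMHC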
# RanGTP-Imp inh: inhibitors of RanGTP-importin-beta interaction, primary screen, biochemical, FRET, CFP-Ran, YFP-importin-beta, homogeneous | inhibition, % (concentration not given with the values) | Ran GTPase (GTP-bound) - importin-beta complex | AID 2216, 2009 | cell-free CFP-Ran/YFP-importin-beta FRET ratio | 1.1% of 300,000 active;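 active = more than half of the replicate wells show a fall in the fluorescence ratio signal beyond about 16%, limit read from the data, passing the limit was not always enough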;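 also: 0% = DMSO wells and 100% = Ran loaded with GDP instead of GTP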
# Runt-CBFb FRET: inhibitors of RUNX1 Runt–CBFb binding, primary screen, biochemical, FRET, Cerulean-Runt, Venus-CBFb, uHTS. 0.46% of 220,000 active. Cerulean-Runt/Venus-CBFb FRET ratio 530/480, 1 h. inhibition, % at 20 µM. AID 1496, 2009;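 active = inhibition over about 50% at 20 µM in the single-dose screen, limit read from the data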;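 also: 0% = DMSO wells and 100% = excess unlabeled CBFb competitor control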
#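 Assay system: Cerulean-Runt domain fusion protein, energy donor; Signal: fluorescence energy transfer, 422 nm excitation, 530/480 nm emission; Timing: 1 h compound exposure, room temperature; Control set: unlabeled CBFb; Medium: Tris buffer pH 7.5 with salts and BSA; Compound: single test concentration of 20 µM, 1% DMSO final; Probe or stimulus: Venus-CBFb 100 nM.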
# 14-3-3 Bad inh: inhibitors of 14-3-3 zeta/Bad binding, primary screen, biochemical, TR-FRET, bovine 14-3-3 zeta; 0.71% of 220,000 active; inhibition, % at 21.7 µM; AID 781, 2007; TR-FRET 14-3-3zeta/Dy647-pBad peptide displacement, 1 h; 14-3-3 protein zeta/delta (Bos taurus), P63103;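 active = inhibition above about 70%, limit read from the data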;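 also: 0% = full 14-3-3 plus peptide FRET controls and 100% = background without 14-3-3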
# Tb hexokinase: Trypanosoma brucei hexokinase 1 inhibitors, primary screen, biochemical, G6PDH-coupled NADH absorbance, MLSCN library; inhibition, % at 10 µM; 0.11% of 220,000 active; recombinant TbHK1, G6PDH-coupled NADH A340; hexokinase 1 [Trypanosoma brucei];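 active = inhibition of 50% or more in the single-dose primary screen; inactive = inhibition below 50%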
# * hit, by the source's call; · = not tested or not shown; + = active, no number.
SMILES,Hck Nef HTS,Runt-SMMHC FRET,RanGTP-Imp inh,Runt-CBFb FRET,14-3-3 Bad inh,Tb hexokinase
CCOc1ccccc1Nc1nc(-c2sc(NC(=O)c3cccc(Cl)c3)nc2C)cs1,2,6,0,11,71*,-10
COc1ccccc1/C=C/C=N/NC(=O)CCn1nnc2ccccc21,1,1,6,-1,3,-26
Cc1cnc(C)c(N2CCC(C(=O)NCc3cccs3)CC2)n1,1,4,2,-1,-18,-19
CCCCCNC(=O)c1ccc2c(=O)n(CCOC)c(=O)[nH]c2c1,2,1,6,3,-8,0
C=CCSC1=N/C(=C\c2cc(OCC)c(OC(C)=O)c([N+](=O)[O-])c2)C(=O)S1,84*,-2,-1,12,9,18
COc1ccc(NC(=S)NC2CC3CCCC(C2)N3C2CC2)cc1 (stereo not given),19,2,3,0,-12,6
Cc1ccc2c(CN3CC(C)CC(C)C3)cc(=O)oc2c1 (stereo not given),·,·,-4,·,·,·
C=CCn1c(=N)c(C(=O)NCCCOC)cc2c(=O)n3ccccc3nc21,+,82*,175*,9,-4,-16
CC(=O)N1CCc2[nH]c3ccccc3c2C1,-3,-19,38*,-11,-19,18
Fc1ccc(-c2cc3nc(-c4ccccc4)cc(N4CCN(CCN5CCOCC5)CC4)n3n2)cc1,5,11,22*,4,28,-9
CN(CC1CCOCC1)C(=O)CC1C(=O)NCCN1Cc1cccc(C(F)(F)F)c1 (stereo not given),·,·,1,·,·,·
CCOc1ccc(S(=O)(=O)N2CCC(C(=O)OC(C)C(=O)N(C)C3CCCCC3)CC2)cc1 (stereo not given),·,·,-4,·,·,·
CCOC(=O)c1ccc(Nc2c(OCC)c(=O)c2=O)cc1,23,6,-3,0,-3,-52
O=C(Nc1ccc(Oc2ccc(NC(=O)Nc3ccccc3Cl)cc2)cc1)Nc1ccccc1Cl,9,-5,-3,3,4,-13
Cc1cc(C)nc(NS(=O)(=O)c2ccc(CC(C)C)cc2)c1,9,1,-1,0,0,4
O=[N+]([O-])c1cccc(N=Cc2sc3ccccc3c2O)c1,17,87*,-1,47,84*,-8
Cc1c(C(c2ccccc2Br)c2c(C)n(C)n(-c3ccccc3)c2=O)c(=O)n(-c2ccccc2)n1C,·,·,5,·,·,·
CCOc1ccc2nc(NCCCNS(=O)(=O)c3ccc(C)cc3)c(C#N)cc2c1,-8,102*,129*,6,-2,5
Cc1ccc2nc(NCc3ccccc3)c(C#N)cc2c1,13,83,38*,42,5,-2
COCCNC(=O)c1c(N)n(/N=C/c2cccs2)c2nc3ccccc3nc12,4,24,95*,62*,22,-40
NC(=NCc1ccc2c(c1)OCO2)NC(=O)c1ccccc1,24,-107,-18,-63,77*,1
Cc1ccc(-c2nn(-c3ccccc3)cc2CO)cc1,·,·,4,·,·,·
CCCOc1ccc(/C(O)=C2/C(=O)C(=O)N(CCN(C)C)C2c2ccncc2)cc1 (stereo not given),-1,·,·,·,·,-36
Cc1ccc(Cl)cc1NC(=O)c1cc(S(=O)(=O)N2CCOCC2)cn1C,·,·,2,·,·,·
CCOc1ccc(C(=O)NCC2CCCO2)cc1OCC (stereo not given),19,-1,-3,4,-5,3
O=C(CN1CC[n+]2c(-c3cccs3)csc21)c1ccc(Br)cc1,4,1,2,3,-11,-17
CCCn1c(SCC(=O)Nc2c(C)cccc2CC)nnc1C(C)C,3,-4,4,2,-12,5
